# According to ChEMBL document CHEMBL3525900, “Pharmacokinetics, distribution, and metabolism of [14C]sunitinib in rats, monkeys, and humans” (Drug Metab Dispos, 2012):
# Experiments:
# Format in all cases: ADME, organism-based
# [1] = Drug concentration in female albino rat skeletal muscle assessed as radioactivity per gram of tissue at 20 mg/kg administered as single dose via gastric gavage measured after 3 hrs by autoradiographic analysis; parameters: dose 20 mg/kg, dosed compound name [14C]Sunitinib; settings: in vivo, po
# Spleen [2] = experiment: Drug concentration in female albino rat spleen assessed as radioactivity per gram of tissue at 20 mg/kg administered as single dose via gastric gavage measured after 6 hrs by autoradiographic analysis; parameters: dose 20 mg/kg, dosed compound name [14C]Sunitinib; settings: in vivo, po
# Adrenal [3] = experiment: Drug concentration in female Lister Hooded pigmented rat adrenal assessed as radioactivity per gram of tissue at 20 mg/kg administered as single dose via gastric gavage measured after 168 hrs by autoradiographic analysis; parameters: dose 20 mg/kg, dosed compound name [14C]Sunitinib; settings: in vivo, po
# Summary of the method: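 Pigmented Lister Hooded rats, 7-8 weeks old, received [14C]sunitinib L-malate by gavage at 20 mg/kg (15 mg freebase/kg, 100 µCi/kg). One rat per sex was killed by CO2 at each of 24, 72, 168 and 336 h. Carcasses were frozen in solid CO2/hexane and cut into 30 µm sagittal sections, then freeze-dried. Tissue radioactivity was quantified by whole-body autoradiography calibrated against standards by regression (LOQ 0.04–0.06 µg eq/g).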
# Large intestine [4] = experiment: Drug concentration in female albino rat large intestine assessed as radioactivity per gram of tissue at 20 mg/kg administered as single dose via gastric gavage measured after 3 hrs by autoradiographic analysis; parameters: dose 20 mg/kg, dosed compound name [14C]Sunitinib; settings: in vivo, po
# Summary of the method: (§1)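 Sprague Dawley albino rats, ca 7-8 weeks old, dosed once by gastric gavage with [14C]sunitinib L-malate (15 mg freebase/kg, 100 µCi/kg). One male and one female killed by CO2 at 3, 6, 24, 72 and 168 h. Carcasses frozen in solid CO2/hexane, embedded and cut into 30 µm sagittal sections, then freeze-dried. Radioactivity quantified by whole-body autoradiography against standards by regression, background subtracted.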
# Spleen [5] = experiment: Drug concentration in male Lister Hooded pigmented rat spleen assessed as radioactivity per gram of tissue at 20 mg/kg administered as single dose via gastric gavage measured after 24 hrs by autoradiographic analysis; parameters: dose 20 mg/kg, dosed compound name [14C]Sunitinib; settings: in vivo, po
# Brain = experiment: Drug concentration in male albino rat brain assessed as radioactivity per gram of tissue at 20 mg/kg administered as single dose via gastric gavage measured after 72 hrs by autoradiographic analysis; parameters: dose 20 mg/kg, dosed compound name [14C]Sunitinib; settings: in vivo, po
# [6] = Drug concentration in female albino rat uveal tract assessed as radioactivity per gram of tissue at 20 mg/kg administered as single dose via gastric gavage measured after 6 hrs by autoradiographic analysis; parameters: dose 20 mg/kg, dosed compound name [14C]Sunitinib; settings: in vivo, po
# Large intestine [7] = experiment: Drug concentration in female albino rat large intestine assessed as radioactivity per gram of tissue at 20 mg/kg administered as single dose via gastric gavage measured after 6 hrs by autoradiographic analysis; parameters: dose 20 mg/kg, dosed compound name [14C]Sunitinib; settings: in vivo, po; summary of the method: as §1
# Spinal cord = experiment: Drug concentration in female albino rat spinal cord assessed as radioactivity per gram of tissue at 20 mg/kg administered as single dose via gastric gavage measured after 3 hrs by autoradiographic analysis; parameters: dose 20 mg/kg, dosed compound name [14C]Sunitinib; settings: in vivo, po
# [8] = Drug concentration in male Lister Hooded pigmented rat eye assessed as radioactivity per gram of tissue at 20 mg/kg administered as single dose via gastric gavage measured after 336 hrs by autoradiographic analysis; parameters: dose 20 mg/kg, dosed compound name [14C]Sunitinib; settings: in vivo, po
# [9] = Drug concentration in female albino rat thyroid gland assessed as radioactivity per gram of tissue at 20 mg/kg administered as single dose via gastric gavage measured after 3 hrs by autoradiographic analysis; parameters: dose 20 mg/kg, dosed compound name [14C]Sunitinib; settings: in vivo, po
# Spleen [10] = experiment: Drug concentration in male Lister Hooded pigmented rat spleen assessed as radioactivity per gram of tissue at 20 mg/kg administered as single dose via gastric gavage measured after 72 hrs by autoradiographic analysis; parameters: dose 20 mg/kg, dosed compound name [14C]Sunitinib; settings: in vivo, po
# [11] = Drug concentration in female albino rat bone marrow assessed as radioactivity per gram of tissue at 20 mg/kg administered as single dose via gastric gavage measured after 72 hrs by autoradiographic analysis; parameters: dose 20 mg/kg, dosed compound name [14C]Sunitinib; settings: in vivo, po
# Summary of the method: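 Sprague Dawley (albino) rats, ca 7-8 weeks old, received a single gastric-gavage dose of [14C]sunitinib L-malate at 20 mg/kg (15 mg freebase/kg, 100 µCi/kg). One animal per sex killed by CO2 at 3, 6, 24, 72 and 168 h, then frozen in CO2/hexane. 30 µm sagittal sections were cut and freeze-dried. Radioactivity per gram quantified by whole-body autoradiography using regression against standards. LOQ 0.04–0.06 µg freebase equiv/g.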
# Large intestine [12] = experiment: Drug concentration in female albino rat large intestine assessed as radioactivity per gram of tissue at 20 mg/kg administered as single dose via gastric gavage measured after 72 hrs by autoradiographic analysis; parameters: dose 20 mg/kg, dosed compound name [14C]Sunitinib; settings: in vivo, po; summary of the method: as §1
# Blood = experiment: Drug concentration in female Lister Hooded pigmented rat blood assessed as radioactivity per gram of tissue at 20 mg/kg administered as single dose via gastric gavage measured after 24 hrs by autoradiographic analysis; parameters: dose 20 mg/kg, dosed compound name [14C]Sunitinib; settings: in vivo, po
# Summary of the method: (§2)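 Lister Hooded (pigmented) rats, ca 7-8 weeks old, acclimated 7 days, given [14C]sunitinib L-malate by gastric gavage at 20 mg/kg (15 mg freebase/kg, 100 µCi/kg). One male and one female killed by CO2 at 24, 72, 168 and 336 h. Carcasses frozen in solid CO2/hexane and embedded in frozen cellulose. 30 µm sagittal cryosections were freeze-dried. Tissue radioactivity measured by quantitative whole-body autoradiography against calibration standards, with background subtracted.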
# Small intestine [13] = experiment: Drug concentration in female albino rat small intestine assessed as radioactivity per gram of tissue at 20 mg/kg administered as single dose via gastric gavage measured after 72 hrs by autoradiographic analysis; parameters: dose 20 mg/kg, dosed compound name [14C]Sunitinib; settings: in vivo, po
# Rattus norvegicus [14] = experiment: Drug recovery in cage residue of female Sprague-Dawley rat at 15 mg/kg, po administered as single dose during 0 to 72 hrs by liquid scintillation counting; parameters: dose 15 mg/kg, dosed compound name [14C]Sunitinib, route oral; settings: in vivo
# [15] = Drug recovery in feces of human at 50 mg, po administered as single dose during 0 to 504 hrs by liquid scintillation counting; parameters: dosed compound name [14C]Sunitinib; settings: in vivo
# Heart [16] = experiment: Drug concentration in male Lister Hooded pigmented rat heart assessed as radioactivity per gram of tissue at 20 mg/kg administered as single dose via gastric gavage measured after 24 hrs by autoradiographic analysis; parameters: dose 20 mg/kg, dosed compound name [14C]Sunitinib; settings: in vivo, po
# [17] = Drug concentration in male Lister Hooded pigmented rat pituitary gland assessed as radioactivity per gram of tissue at 20 mg/kg administered as single dose via gastric gavage measured after 24 hrs by autoradiographic analysis; parameters: dose 20 mg/kg, dosed compound name [14C]Sunitinib; settings: in vivo, po
# Small intestine [18] = experiment: Drug concentration in male Lister Hooded pigmented rat small intestine assessed as radioactivity per gram of tissue at 20 mg/kg administered as single dose via gastric gavage measured after 72 hrs by autoradiographic analysis; parameters: dose 20 mg/kg, dosed compound name [14C]Sunitinib; settings: in vivo, po
# Adrenal [19] = experiment: Drug concentration in female Lister Hooded pigmented rat adrenal assessed as radioactivity per gram of tissue at 20 mg/kg administered as single dose via gastric gavage measured after 72 hrs by autoradiographic analysis; parameters: dose 20 mg/kg, dosed compound name [14C]Sunitinib; settings: in vivo, po; summary of the method: as §2
# Heart [20] = experiment: Drug concentration in female albino rat heart assessed as radioactivity per gram of tissue at 20 mg/kg administered as single dose via gastric gavage measured after 6 hrs by autoradiographic analysis; parameters: dose 20 mg/kg, dosed compound name [14C]Sunitinib; settings: in vivo, po; summary of the method: as §1
# Pancreas [21] = experiment: Drug concentration in male albino rat pancreas assessed as radioactivity per gram of tissue at 20 mg/kg administered as single dose via gastric gavage measured after 3 hrs by autoradiographic analysis; parameters: dose 20 mg/kg, dosed compound name [14C]Sunitinib; settings: in vivo, po
# Pancreas [22] = experiment: Drug concentration in male albino rat pancreas assessed as radioactivity per gram of tissue at 20 mg/kg administered as single dose via gastric gavage measured after 6 hrs by autoradiographic analysis; parameters: dose 20 mg/kg, dosed compound name [14C]Sunitinib; settings: in vivo, po
# Rattus norvegicus [23] = experiment: Drug recovery in cage residue of male Sprague-Dawley rat at 15 mg/kg, po administered as single dose during 0 to 72 hrs by liquid scintillation counting; parameters: dose 15 mg/kg, dosed compound name [14C]Sunitinib, route oral; settings: in vivo
# Thymus = experiment: Drug concentration in male albino rat thymus assessed as radioactivity per gram of tissue at 20 mg/kg administered as single dose via gastric gavage measured after 24 hrs by autoradiographic analysis; parameters: dose 20 mg/kg, dosed compound name [14C]Sunitinib; settings: in vivo, po
structure (smiles),measurement,setting,value
CCN(CC)CCNC(=O)c1c(C)[nH]c(/[14CH]=C2\C(=O)Nc3ccc(F)cc32)c1C.O=C(O)C[C@H](O)C(=O)O,Radiolabel recovery,[1],3.97 ugequiv
same,Radiolabel recovery,Spleen [2],27.96 ugequiv
same,Radiolabel recovery,Adrenal [3],0.35 ugequiv
same,Radiolabel recovery,Large intestine [4],7 ugequiv
same,Radiolabel recovery,Spleen [5],1.63 ugequiv
same,Radiolabel recovery,Brain,0.07 ugequiv
same,Radiolabel recovery,[6],4.94 ugequiv
same,Radiolabel recovery,Large intestine [7],7.43 ugequiv
same,Radiolabel recovery,Spinal cord,0.28 ugequiv
same,Radiolabel recovery,[8],39.4 ugequiv
same,Radiolabel recovery,[9],18.64 ugequiv
same,Radiolabel recovery,Spleen [10],0.13 ugequiv
same,Radiolabel recovery,[11],0.1 ugequiv
same,Radiolabel recovery,Large intestine [12],0.09 ugequiv
same,Radiolabel recovery,Blood,0.14 ugequiv
same,Radiolabel recovery,Small intestine [13],0.08 ugequiv
same,Radiolabel recovery,Rattus norvegicus [14],2.2%
same,Radiolabel recovery,[15],61%
same,Radiolabel recovery,Heart [16],0.43 ugequiv
same,Radiolabel recovery,[17],7.71 ugequiv
same,Radiolabel recovery,Small intestine [18],0.07 ugequiv
same,Radiolabel recovery,Adrenal [19],1.57 ugequiv
same,Radiolabel recovery,Heart [20],6.18 ugequiv
same,Radiolabel recovery,Pancreas [21],11.1 ugequiv
same,Radiolabel recovery,Pancreas [22],9.18 ugequiv
same,Radiolabel recovery,Rattus norvegicus [23],1.5%
same,Radiolabel recovery,Thymus,0.58 ugequiv
